Experimental data as given in ChEMBL document CHEMBL4330069, “Boosting the efficacy of anti-MRSA β-lactam antibiotics via an easily accessible, non-cytotoxic and orally bioavailable FtsZ inhibitor” (Eur J Med Chem, 2019).
Values after ≈ are worked out from the molar mass of the structure shown.

Experiments:
[1] = tested on: L929; experiment: Cytotoxicity against mouse L929 cells by MTS assay; type: cell-based
In short: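 MTS assay on L929 mouse fibroblasts; IC50 reported as the average of three independent measurements.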

[2] = tested on: Escherichia coli; experiment: Antibacterial activity against Escherichia coli ATCC 25922 by broth microdilution assay; type: functional
In short: (§1)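 Broth microdilution per CLSI guidelines; compounds dissolved in DMSO; single agents tested; growth inhibition read by eye; run in duplicate (table footnote states at least triplicates).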

[3] = tested on: Staphylococcus aureus; experiment: Antibacterial activity against Staphylococcus aureus ATCC 29213 by broth microdilution assay; type: functional; in short: as §1
[4] = Selective index, ratio of IC50 for mouse L929 cells to MIC for Staphylococcus aureus ATCC 29213
In short: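 Selectivity index calculated as L929 IC50 (μM) divided by S. aureus MIC (μM).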

MIC [2] [µg/mL] | MIC [3] [µM] | Compound | IC50 [1] [µM] | Selectivity Index [4]
> 64 | 50 (≈ 15.7 µg/mL) | CCCCCCCCCNc1ccc(F)c(/C(N)=N/O)c1F | > 100 | >2
> 64 | 50 (≈ 14.2 µg/mL) | CCCCCCCCNc1ccc(F)c(C(N)=O)c1F | > 100 | >2
> 64 | 3.1 (≈ 0.928 µg/mL) | CCCCCCCCCOc1ccc(F)c(C(N)=O)c1F | 90 | 29
> 64 | 50 (≈ 15.6 µg/mL) | CCCCCCCCCN(C)c1ccc(F)c(C(=N)N)c1F | > 100 | >2
> 64 | 50 (≈ 16.2 µg/mL) | CCCCCCCCCNc1ccc(F)c(-c2nnn[nH]2)c1F | > 100 | >2

Continued, molecule first:

Compound | MIC [2] [µg/mL] | MIC [3] [µM] | IC50 [1] [µM] | Selectivity Index [4]
CCCCOc1cccc(CNc2ccc(F)c(C(N)=O)c2F)c1 | > 64 | 50 (≈ 16.7 µg/mL) | 99 | 2
CCCCCOc1cccc(CNc2ccc(F)c(C(N)=O)c2F)c1 | > 64 | 50 (≈ 17.4 µg/mL) | 87 | 2
CCCCCCCC(C)Nc1ccc(F)c(C(N)=O)c1F (stereo unspecified) | > 64 | 13 (≈ 3.88 µg/mL) | > 100 | >8
NC(=O)c1c(F)ccc(N(Cc2ccc(Cl)cc2)Cc2ccc(Cl)cc2)c1F | > 64 | 13 (≈ 5.48 µg/mL) | > 100 | >8
CCCCCCCCCN(C)c1ccc(F)c(/C(N)=N/O)c1F | > 64 | 13 (≈ 4.26 µg/mL) | > 100 | >8
NC(=O)c1c(F)ccc(N(Cc2ccc(F)cc2)Cc2ccc(F)cc2)c1F | > 64 | 50 (≈ 19.4 µg/mL) | > 100 | >2
CCCCCCCCCN(C)c1ccc(F)c(C(N)=O)c1F | > 64 | 3.1 (≈ 0.968 µg/mL) | 60 | 19
CCCCCC/C=C\CNc1ccc(F)c(C(N)=O)c1F | > 64 | 25 (≈ 7.41 µg/mL) | 99 | 4
CCCCCCCCN(C)c1ccc(F)c(C(N)=O)c1F | > 64 | 13 (≈ 3.88 µg/mL) | 92 | 7
